According to ChEMBL document CHEMBL3046222, “Insecticidal activity of penitrems, including penitrem G, a new member of the family isolated from Penicillium crustosum” (2003):

Experiments:
Type in all cases: functional
Ceratitis capitata [1] = assay: Insecticidal activity against adult Ceratitis capitata assessed as fecundity reduction at 10 ug/fly measured every 2 days for 10 days relative to control; parameters: scale not given: the % may be the effect or the level left
In short: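 Flies were anaesthetised on ice and dosed topically on the abdomen with 1 µL of acetone solution; controls received acetone alone. Eggs laid over 24 h were collected and counted every 2 days through the 10-day period. Female deaths were logged to give eggs/female/day, accumulated over 10 days. Six independent experiments, reported as means ± SE.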

Oncopeltus fasciatus [2] = assay: Insecticidal activity against third-instar nymph stage of Oncopeltus fasciatus assessed as mortality at 20 ug/cm2 after 72 hr relative to control
In short: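 Nymphs were reared on sunflower seeds at 27 ± 1 °C, 50-60% RH and 16 h/8 h light/dark. Acute toxicity was scored as dead insects after 72 h of exposure. Controls received the same amount of acetone. Run in triplicate; values are means ± SE with significance at […].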

Ceratitis capitata [3] = assay: Insecticidal activity against adult Ceratitis capitata assessed as mortality at 10 ug/fly measured every 24 hr for 10 days relative to control
In short: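 Adults 2-3 days old (5 males, 5 females per group) were anaesthetised on ice and dosed topically on the ventral abdomen with 1 µL of acetone dilution. Controls received 1 µL of acetone. Flies were held at 27 ± 1 °C, 50-60% RH and 16 h/8 h light/dark, with diet and water ad libitum. Mortality was scored every 24 h for 10 days. The assay was run on six occasions.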

Ceratitis capitata [4] = assay: Insecticidal activity against adult Ceratitis capitata assessed as eclosion rate at 10 ug/fly measured on 4 to 10 days relative to control
Ceratitis capitata [5] = assay: Insecticidal activity against adult Ceratitis capitata assessed as fertility reduction at 10 ug/fly measured on 6 to 10 days relative to control; parameters: scale not given: the % may be the effect or the level left
In short: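 Flies were dosed topically with 1 µL of acetone solution after ice anaesthesia; controls received acetone. On days 6 and 10 after treatment, 30 eggs per experiment were picked at random and placed on plates coated with 0.03% agar. Plates were kept at 27 ± 2 °C, 50-60% RH and 16 h/8 h light/dark, and emerged larvae were counted 5 days after collection.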

Oncopeltus fasciatus [6] = assay: Insecticidal activity against third-instar nymph stage of Oncopeltus fasciatus assessed as nymph survival to reach adult instar stage at 20 to 500 ug/cm2 after 72 hr relative to control
In short: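 Insects were colony-reared at 27 ± 1 °C, 50-60% RH and 16 h/8 h photoperiod. After 72 h of exposure, surviving nymphs were moved to a 500 cm3 glass flask and held under standard conditions to follow development to the adult stage. Acetone-treated controls were run in parallel.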

C=C1Cc2c(Cl)cc3[nH]c4c5c3c2[C@H]2[C@@H]1C[C@@H]2C(C)(C)O[C@H]5[C@@H]1CC[C@@]2(O)[C@@]35O[C@@H]3[C@@H](O)[C@@H](C(=C)C)O[C@H]5CC[C@]2(C)[C@@]41C [PENITREM F]
Activity (Ceratitis capitata [1]): 100% | mortality at 20 µg/cm2 (Oncopeltus fasciatus [2]): 20.3% | mortality (Ceratitis capitata [3]): 66.6% | Activity (Ceratitis capitata [4]): 0% | Activity (Ceratitis capitata [5]): 100% | Survival (Oncopeltus fasciatus [6]): 9.5%

C=C(C)[C@H]1O[C@H]2CC[C@@]3(C)[C@@](O)(CC[C@H]4[C@@H]5OC(C)(C)[C@H]6C[C@@H]7C(=C)Cc8c(Cl)cc9[nH]c(c5c9c8[C@@]76O)[C@@]43C)[C@@]23O[C@H]3[C@H]1O [PENITREM A]
Activity (Ceratitis capitata [1]): 78.4% | mortality at 20 µg/cm2 (Oncopeltus fasciatus [2]): 31.1% | mortality (Ceratitis capitata [3]): 59.7% | Activity (Ceratitis capitata [4]): 0% | Activity (Ceratitis capitata [5]): 100% | Survival (Oncopeltus fasciatus [6]): 0%

C=C1Cc2ccc3[nH]c4c5c3c2[C@H]2[C@@H]1C[C@H]2C(C)(C)O[C@H]5[C@@H]1CC[C@@]2(O)C3=C[C@@H](O)[C@@H](C(=C)C)O[C@H]3CC[C@]2(C)[C@@]41C [PENITREM D]
Activity (Ceratitis capitata [1]): 77.1% | mortality at 20 µg/cm2 (Oncopeltus fasciatus [2]): 11.1% | mortality (Ceratitis capitata [3]): 41.7% | Activity (Ceratitis capitata [4]): 42.8% | Activity (Ceratitis capitata [5]): 52.5% | Survival (Oncopeltus fasciatus [6]): 58.3%

C=C1Cc2ccc3[nH]c4c5c3c2[C@H]2[C@@H]1C[C@H]2C(C)(C)O[C@H]5[C@]1(O)CC[C@@]2(O)C3=C[C@@H](O)[C@@H](C(=C)C)O[C@H]3CC[C@]2(C)[C@@]41C [PENITREM G]
Activity (Ceratitis capitata [1]): 7.2% | mortality at 20 µg/cm2 (Oncopeltus fasciatus [2]): 0% | mortality (Ceratitis capitata [3]): 0% | Activity (Ceratitis capitata [4]): 88.5% | Activity (Ceratitis capitata [5]): 3.8% | Survival (Oncopeltus fasciatus [6]): 100%

C=C1Cc2ccc3[nH]c4c5c3c2[C@H]2[C@@H]1C[C@@H]2C(C)(C)O[C@H]5[C@@H]1CC[C@@]2(O)[C@@]35O[C@@H]3[C@@H](O)[C@@H](C(=C)C)O[C@H]5CC[C@]2(C)[C@@]41C [PENITREM B]
Activity (Ceratitis capitata [1]): 88% | mortality at 20 µg/cm2 (Oncopeltus fasciatus [2]): 6.6% | mortality (Ceratitis capitata [3]): 50% | Activity (Ceratitis capitata [4]): 0% | Activity (Ceratitis capitata [5]): 100% | Survival (Oncopeltus fasciatus [6]): 14.3%

C=C1Cc2c(Cl)cc3[nH]c4c5c3c2[C@H]2[C@@H]1C[C@@H]2C(C)(C)O[C@H]5[C@@H]1CC[C@@]2(O)C3=C[C@@H](O)[C@@H](C(=C)C)O[C@H]3CC[C@]2(C)[C@@]41C [PENITREM C]
Activity (Ceratitis capitata [1]): 94.9% | mortality at 20 µg/cm2 (Oncopeltus fasciatus [2]): 24.4% | mortality (Ceratitis capitata [3]): 73.3% | Activity (Ceratitis capitata [4]): 0% | Activity (Ceratitis capitata [5]): 100% | Survival (Oncopeltus fasciatus [6]): 29.5%
